D1 mod: D1 dopamine receptor (human) allosteric modulation; 58,000 tested, 5.9% active; B-score at 10 µM; HEK293 D1, CRE-luciferase, dopamine EC30 potentiation; actives deviate in either direction; P21728;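 active means luminescence count or its row- and column-corrected plate score outside the 99.7% band of the plate's sample wells, on either side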
Target sequence (P21728 whole entry, looked up): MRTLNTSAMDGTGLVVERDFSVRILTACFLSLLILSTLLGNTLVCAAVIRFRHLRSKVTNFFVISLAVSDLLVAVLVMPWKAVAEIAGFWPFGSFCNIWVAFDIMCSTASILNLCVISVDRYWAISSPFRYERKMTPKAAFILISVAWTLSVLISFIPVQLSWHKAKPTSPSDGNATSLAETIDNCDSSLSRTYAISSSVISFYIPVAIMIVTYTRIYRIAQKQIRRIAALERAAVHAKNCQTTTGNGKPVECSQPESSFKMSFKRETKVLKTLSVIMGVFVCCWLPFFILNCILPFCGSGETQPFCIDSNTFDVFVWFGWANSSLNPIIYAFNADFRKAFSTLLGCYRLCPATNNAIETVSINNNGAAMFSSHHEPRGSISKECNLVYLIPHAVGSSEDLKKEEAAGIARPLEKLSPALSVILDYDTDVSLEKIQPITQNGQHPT
PostGolgi ctrl: growth of the yeast control strain, post-Golgi counter-screen; efflux-deficient yeast background strain, growth absorbance A615, 16 h; inhibition, % at 10 µM; 98,000 tested, 5% active
DAT uptake mod: changed human dopamine transporter uptake under cocaine IC80; LLC-PK1 hDAT cells, [14C]-dopamine uptake with cocaine IC80; actives deviate in either direction; 110,000 tested, 1.3% active; B-score at 10 µM;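 active means Z score or B-score, a plate-position-corrected score, falls beyond the plate's 99.7% confidence bounds, in either direction; inactive means both scores lie inside the 99.7% bounds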;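 further: scored against the spread of the other compound wells on the same plate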
tolC growth inh: blocks growth of E. coli BW25113 tolC mutant | OD615 | AID 573 | growth inhibition, % at 10 µM (by protocol) | 65,000 tested, 2.2% active;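 active means growth inhibition at or above a cutoff equal to the mean over every tested compound plus 3 SD, cut at about 60% in these data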;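 further: growth measured after 20 h incubation at 37 °C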
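Test system: tolC-deleted E. coli BW25113; medium: LB with kanamycin 50 µg/mL; compound: single-point testing at 10 µM; incubation: 20 h compound exposure of bacteria at 37 °C; signal: OD at 615 nm; evaluation: growth inhibition in percent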
PostGolgi yeast: growth inhibition of a yeast mutant, post-Golgi transport screen. AID 739. 98,000 tested, 0.9% active. post-Golgi transport phenotypic cell assay. inhibition, % at 10 µM;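 further: yeast cells grown in 1536-well plates; yeast grown about 18 h at 30C before absorbance read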
Ecoli WT expand: growth inhibitors of E. coli BW25113 wild type; 98,000 tested, 0.15% active; AID 710; growth inhibition, % at 100 µM; OD600 absorbance;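 active means growth inhibition above about 50% at one test dose, limit read from the data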;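 further: growth measured after 20 h incubation at 37 °C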
Numbers without * were called inactive; / = no result given. Most compounds without a hit are left out; they make up all but 9.3% or so of the library. Unless noted, no stated cut-off is given here; in the data, active means inhibition above about 30%; inactive means the rest.

SMILES	D1 mod	PostGolgi ctrl	DAT uptake mod	tolC growth inh	PostGolgi yeast	Ecoli WT expand
CC(C)Cc1nc(N2CCC(C(N)=O)CC2)c2nnn(Cc3ccccc3)c2n1	0.51	13	0.37	2	-5	-14
Cc1nnc2n(Cc3ccccc3)c(=O)c3c4c(sc3n12)COC(C(C)C)C4 (configuration not stated)	0.79	71*	0.93	1	3	-6
O=C(Nc1ccc(Cl)c(Cl)c1)N(Cc1cccnc1)Cc1ccco1	-2.4	105*	/	45	96*	-11
O=C(Nc1sc2c(c1C(=O)O)CCC2)c1cccs1	-0.34	2	/	76*	-5	-3
COc1ccc(-n2c(N)c(C(=O)NCC3CCCO3)c3nc4ccccc4nc32)c(OC)c1 (configuration not stated)	0.53	1	0.015	26	-8	-7
COC(=O)CCC(=O)Nc1cccc2ccccc12	/	34*	-0.0077	/	11	6
Cc1ccccc1C(=O)O/N=C/c1c(N2CCOCC2)n(C)c2ccccc12	/	40*	0.091	/	54*	15
Cc1cccc(/C=N/NC(=O)C(C)Nc2cccc3ccccc23)n1 (configuration not stated)	/	9	2.5*	/	-7	-9
CCN(CC)C(=O)C1CCCN(c2ncnc3c2cnn3-c2ccc(Cl)cc2)C1 (configuration not stated)	-3.6*	/	/	59	/	/
CC(=O)c1c(C(C)=O)c(C)n(-c2nc(-c3ccc(Br)cc3)c(C)s2)c1C	/	56*	0.32	/	-9	-8
COC(Cc1n[nH]c(=S)n1-c1ccc(Cl)cc1)OC	/	2	-1.5	/	19	-1
CCOc1ccccc1N(C(=O)Cn1nnnc1-c1ccc(C)o1)C(CC)C(=O)NC(C)(C)C (configuration not stated)	-0.15	4	0.32	-15	9	-8
O=C(Nc1cccc(C(F)(F)F)c1)N(Cc1ccc(Cl)cc1)CC(O)C(F)(F)F (configuration not stated)	/	51*	-0.4	/	-10	11
c1ccc2c(c1)CCN2CCN1CCc2ccccc21	-3.2*	2	-1.2	8	-3	-15
CCCc1[nH]nc2c1C(c1ccc(OC)c(Cn3nnc4ccccc43)c1)C(C#N)=C(N)O2 (configuration not stated)	2.3	28	3.6*	20	9	9
CCCCCCOC(=O)Cc1c(C)nc(-c2ccccc2)[nH]c1=O	/	34*	-0.75	/	-8	-3
Cc1cc(C)cc(NC(=O)CSc2nnc(Cc3cccn3C)n2-c2ccc(F)cc2)c1	0.15	14	2.6*	6	9	-5
COc1cc(NS(=O)(=O)c2ccc(Br)cc2)c(OC)cc1NC(=O)c1ccco1	2.2	26	2.1	76*	-13	-6
CCCCCC(=O)Nc1cccc(C2=NOC3(C2)C[C@H](C(N)=O)N(C(=O)c2ccccc2C(=O)c2ccccc2)C3)c1 (some centres not stated)	/	/	3.7*	/	/	/
CCCc1cc(-c2nc(N)ncc2-c2ccc3c(c2)OCCCO3)c(O)cc1OC	2.8	40*	0.51	1	-12	-6
CC1Cc2cc(-c3csc(NC(=O)Cc4cccs4)n3)ccc2N1S(C)(=O)=O (configuration not stated)	-3.1	25	/	63*	-28	-13
O=C(c1ccccc1)C(CCC(CN1CCOCC1)C(=O)c1ccccc1)CN1CCOCC1 (configuration not stated)	/	41*	-1.5	13	-1	8
COc1ccc(C(=O)CSc2nc3cccnc3n2C)cc1	/	/	-1.1	/	/	/
O=C(NCc1nc2ccccc2[nH]1)C1=C[C@H](C2CC2)C[C@H](OCc2ccc(CO)cc2)O1	/	/	-0.021	/	/	/
Cc1cccc(S(=O)(=O)C(C#N)c2nc3ccccc3nc2N2CC(C)OC(C)C2)c1 (configuration not stated)	-0.19	11	-1.3	62*	1	-4
SMILES	D1 mod	PostGolgi ctrl	DAT uptake mod	tolC growth inh	PostGolgi yeast	Ecoli WT expand
Cc1ccc(-n2ncc3c(NCCCn4ccnc4)ncnc32)c(C)c1	/	/	0.0056	-9	/	/
O=C(CSc1nnc(-c2ccco2)n1-c1ccccc1)N1CCOCC1	-0.67	2	0.47	-16	-3	-8
CN1CCN(C(=O)CSc2nc(-c3cccs3)ccc2C#N)CC1	0.41	3	-1.3	7	8	6
Cc1cccn2c(=O)c3cc(C(=O)N4c5ccccc5CC4C)n(C)c3nc12 (configuration not stated)	-4.8*	-4	/	-10	-12	-4
COc1ccc(CN(Cc2cccnc2)C(=S)NCCc2ccccc2)cc1OC	/	-4	2*	/	6	-7
CCc1ccc(/C=N/NC(=O)c2cc(-c3ccccc3OC)nc3ccccc23)s1	/	75*	-0.18	/	9	-12
Oc1cc2c(cc1O)C1c3ccc(O)c(O)c3OCC1(O)C2 (configuration not stated)	/	/	1.4	/	/	/
CCC1Cc2c(nc3c4c(nc(N5CCOCC5)c(C#N)c24)NC(C)=N3)O1 (configuration not stated)	4.2*	/	/	13	/	/
CC(NC(=O)Cc1ccccc1)c1nc2ccccc2[nH]1 (configuration not stated)	-0.34	33*	0.58	-7	-3	-10
COc1cccc(Nc2nc(-c3sc(N)nc3C)cs2)c1	-0.18	9	2.2*	14	3	3
O=C(Nc1ccc2c(c1)OCO2)C(c1ccc(Cl)cc1)N1CCN(C(=O)c2ccco2)CC1 (configuration not stated)	-0.086	12	2.4*	39	7	-8
O=C(NC1=NCCS1)C1COc2ccccc2O1 (configuration not stated)	-5.4*	9	-0.35	-1	6	8
Nc1ccc(CN2CCN(c3ccc4ccccc4n3)CC2)cc1	-2.9	/	/	7	/	/
CCCn1c(C)cc(C(=O)CN2C(=O)c3ccccc3C2=O)c1C	-0.54	/	/	-1	/	/
Cc1[nH]c2ccccc2c1C(=O)CN1CCCCC1CCO (configuration not stated)	0.69	6	0.089	-16	2	1
COc1cc(C)c(C)cc1S(=O)(=O)N1CCCCC1c1cccnc1 (configuration not stated)	0.38	4	0.42	8	-5	10
CCn1c(Sc2ccc(N)cc2Cl)nc2ccccc21	/	46*	0.042	23	3	11
O=C(c1ccccc1)N1CCN(Cc2ccccc2)CC1	/	/	-0.93	/	/	/
CC1CCN(C(=O)c2[nH]cnc2C(=O)N[C@@H](C)C(=O)OCc2ccccc2)CC1	/	/	-0.51	/	/	/
NS(=O)(=O)c1ccc(NCc2cc(Cl)ccc2OCc2ccccc2F)cc1	/	39*	0.058	/	2	-3
NCCCC[C@H]1CNC(=O)C(=O)N1CCc1cccc(F)c1	/	/	1.2	/	/	/
CC(C)(NCc1ccccc1Cl)C(=O)O	0.023	/	/	-25	/	/
CCOc1cccc(-c2cc(-c3n[nH]c(=S)n3CC)c3ccccc3n2)c1	/	21	2.4*	/	2	8
O=C(OCc1ccc2c(c1)OCO2)c1ccc(S(=O)(=O)N2CCCC2)cc1	0.76	17	0.022	37	-4	-11
O=C(COc1ccc(Cl)cc1Cl)NCc1ccncc1	0.024	8	0.34	3	2	6
CCOc1ccc(OCC)c(NC(=O)CSc2nc3c(c(=O)n(C)c(=O)n3C)n2C(C)C)c1	2.2	7	3*	20	-6	-6
O=C(Nc1ccccc1N1CCOCC1)c1ccccc1NS(=O)(=O)c1ccc(F)c(F)c1	/	15	-1.7	/	4	2
Cc1ccccc1C(=O)/C=C1\NC(=O)CS1	-0.58	5	1.1	-4	11	3
Cc1ccc(C(=O)C2(C)C3c4cc(Br)ccc4OC(=O)C32C(=O)c2ccco2)cc1 (configuration not stated)	/	17	0.77	/	-14	-10

Screening data from PubChem.
